KCNK3 block – human KCNK3 channel inhibition, primary screen | CHO-KCNK3 thallium flux, FluxOR fluorescence; active compounds read low | B-score at 10 µM | 340,000 tested, 0.84% active;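 active = B-score under library mean minus 4 SD, starting fluorescence ratio at most library mean plus 5 SD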;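 note: more negative B-score means stronger inhibition of thallium flux through KCNK3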
KCNQ1 block – inhibitors of human KCNQ1 potassium channel; B-score at 10 µM; P51787; CHO-K1 KCNQ1, FluxOR thallium flux fluorescence; active compounds read high; 310,000 tested, 1.3% active;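 active = compounds whose thallium flux B-score, printed positive for inhibition, exceeds three library SD while starting fluorescence stays within three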;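 note: channel opened by potassium depolarization with thallium stimulus after 20 min compound exposure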
Target sequence (P51787 whole entry, looked up): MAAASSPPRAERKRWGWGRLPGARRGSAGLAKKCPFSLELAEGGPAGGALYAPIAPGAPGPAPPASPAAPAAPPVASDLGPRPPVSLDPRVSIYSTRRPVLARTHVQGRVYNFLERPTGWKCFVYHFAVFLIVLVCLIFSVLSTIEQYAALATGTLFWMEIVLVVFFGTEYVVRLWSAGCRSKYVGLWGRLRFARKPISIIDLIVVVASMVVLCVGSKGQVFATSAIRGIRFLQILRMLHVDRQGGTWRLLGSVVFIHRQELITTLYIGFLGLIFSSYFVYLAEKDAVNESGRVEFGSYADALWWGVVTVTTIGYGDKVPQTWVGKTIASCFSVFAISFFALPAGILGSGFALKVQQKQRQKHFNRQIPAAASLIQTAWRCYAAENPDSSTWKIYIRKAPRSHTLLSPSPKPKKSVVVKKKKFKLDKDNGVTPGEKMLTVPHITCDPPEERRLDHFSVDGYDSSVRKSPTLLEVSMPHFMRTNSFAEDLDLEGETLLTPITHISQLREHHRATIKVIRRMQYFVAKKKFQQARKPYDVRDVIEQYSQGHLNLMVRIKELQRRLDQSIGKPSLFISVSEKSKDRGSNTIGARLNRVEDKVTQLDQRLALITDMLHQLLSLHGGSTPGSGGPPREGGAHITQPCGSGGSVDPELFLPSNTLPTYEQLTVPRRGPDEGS
KCNK9 block – blocks the human KCNK9 two-pore domain potassium channel. Q9NPC2. HEK293 KCNK9, FluxOR thallium flux fluorescence; active compounds read low. B-score at 10 µM. 310,000 tested, 1.2% active. AID 488922;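 active = ratio B-score over 3 SD below the library mean, with starting fluorescence within 5 SD of its mean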;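 note: negative B-score means less thallium flux so channel inhibition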
hERG protect – shields human hERG channel from block by proarrhythmic agents; Q12809; CHO-hERG, FluxOR thallium flux, dofetilide IC70 present; activation (rescue from dofetilide block), less the hit threshold, % at 10 µM; 310,000 tested, 0.51% active;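 active = activation above the mean of controls blocked by dofetilide plus 5 SD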;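 note: thallium influx through hERG after potassium depolarization seen as dye fluorescence rise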
KCC2 mod – KCC2 (human) Cl- transport modulation. Q9H2X9. KCC2 cells, thallium flux FluoZin-2 fluorescence. B-score of Tl+ flux slope (higher = more flux/activation; lower = inhibition) at 10 µM. 190,000 tested, 2.2% active;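 active = thallium flux slope and its plate-corrected score both differing from the plate sample mean at a set confidence after two filtering rounds, in either direction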;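 note: slope of fluorescence scaled to starting intensity during 10 to 20 s after thallium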
KCNQ1 pot – human KCNQ1 channel potentiation or activation; P51787; CHO-K1 KCNQ1, thallium flux FluxOR fluorescence; active compounds read high; B-score at 10 µM; 310,000 tested, 0.35% active; AID 2648;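 active = fluorescence ratio B-score, a plate-corrected score, at least three library SD, with initial intensity B-score within 5 SD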
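Assay system: stable KCNQ1 CHO-K1 line; medium: assay buffer, equal DMSO in all wells; timing: 90 min dye loading and 20 min compound exposure, both at room temperature; technique: kinetic FluxOR thallium fluorescence, 10-s 1-Hz baseline, 110-s post-stimulus read; read-out basis: B score of baseline-normalized fluorescence ratio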
KCC2 secondary – KCC2 (human) modulation, secondary assay. AID 1713. shares compounds with KCC2 mod. 3,700 tested, 15% active. normalised thallium flux (F/F0 slope) at 10 µM. HEK293-KCC2, thallium flux, FluoZin2 fluorescence; active compounds read high;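 active = thallium flux slope above the same plate's solvent-only control mean plus 3 SD; inconclusive = the two replicate wells disagree; inactive = no significant difference from solvent-only control wells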
KCC2 bumet counter – bumetanide-insensitive thallium flux in KCC2 cells with ouabain, counter-screen; normalized thallium flux at 10 µM; HEK293-KCC2 + bumetanide/ouabain, thallium flux FluoZin2; active compounds read high; shares compounds with KCC2 mod; 3,700 tested, 49% active; AID 1714;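 active = thallium entry rate above the same plate's blocked-transporter control wells by more than 3 SD; inconclusive = the two repeat wells disagree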;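 note: raw slope of fluorescence over initial fluorescence between 10 and 20 s after thallium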
KCC2 secondary2 – confirmation of human KCC2 transport modulators; 3,700 tested, 23% active; shares compounds with KCC2 mod; AID 1715; HEK293-KCC2, thallium flux FluoZin2 fluorescence; actives lie on both sides; F/F0 rise rate, 10–20 s post-thallium; normalized thallium flux at 10 µM;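 active = thallium flux slope more than 3 SD above or below the plate's solvent-only control mean, mostly below; inconclusive = the two repeat wells disagreed; inactive = no significant shift from solvent-only controls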;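 note: raw slope with 0.1% DMSO as baseline and bumetanide as block control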
HEK293 Tl flux – counter-screen for KCC2 modulators: effect in parental HEK293 cells. shares compounds with KCC2 mod. AID 1716. 3,700 tested, 46% active. thallium flux FluoZin2, ouabain; baseline-ratio fluorescence slope, 10–20 s after thallium. thallium flux rate (normalised fluorescence) at 10 µM;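 active = thallium flux rate significantly above the same plate's solvent-only control wells, beyond their mean plus 3 SD; inconclusive = the two replicate wells gave conflicting results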
KCC2 retest ouab – modulates human KCC2 on retest with ouabain; shares compounds with KCC2 mod; HEK293-KCC2, thallium flux FluoZin2 fluorescence; bidirectional: low = inhibitor, high = activator; raw Tl+ flux slope (below DMSO = inhibition, above = activation) at 10 µM; 3,700 tested, 48% active;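 active = thallium flux slope beyond 3 SD from same-plate DMSO control mean in most replicates, usually higher, sometimes lower; inconclusive = repeat tests gave conflicting results; inactive = no significant difference from controls in most replicates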;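 note: slope of initial-normalized fluorescence between seconds 10 and 20 after thallium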
HEK293 Tl flux2 – counter-screen for KCC2 modulators: effect in parental HEK293 cells | shares compounds with KCC2 mod | thallium flux FluoZin-2 fluorescence slope | AID 1718 | 3,700 tested, 33% active | thallium flux slope at 10 µM;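 active = thallium flux slope above the same plate's solvent-control mean plus 3 SD in both duplicate wells; inconclusive = duplicate wells that disagreed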;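 note: run without ouabain in cells lacking the KCC2 cotransporter; slope of fluorescence scaled to its starting value between 10 and 20 s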
* = called active by the depositor; i = inactive; ? = inconclusive; . = no result given. An excerpt weighted towards active compounds, which were near 4.1% of everything screened.

SMILES	KCNK3 block	KCNQ1 block	KCNK9 block	hERG protect	KCC2 mod	KCNQ1 pot	KCC2 secondary	KCC2 bumet counter	KCC2 secondary2	HEK293 Tl flux	KCC2 retest ouab	HEK293 Tl flux2
OC(CNc1ncnc2sccc12)c1ccccc1 (stereo not drawn)	i	i	i	-12	.	i	.	.	.	.	.	.
CSC1=NS(=O)(=O)c2c(C)nn(C)c2S1	i	i	i	-13	-4*	i	0.0083	0.0067	0.033	?	0.019	?
CCC1(CCC(C)C)SC(N)=NC1=O (stereo not drawn)	i	.	.	.	.	.	.	.	.	.	.	.
Fc1ccc(-n2c(-c3ccc4ccccc4n3)n[nH]c2=S)cc1	i	i	i	-8	6.6*	i	?	0.022*	0.032	0.018*	0.027*	0.018*
CCSc1nc2c(cnn2-c2ccccc2)c(=O)n1N	i	i	i	-6	4.6*	i	0.01	0.02*	0.031	0.01*	0.034*	0.011*
COc1cccc(C2c3[nH]c4ccccc4c3C[C@H]3C(=O)N(CCCCCO)CC(=O)N23)c1 (stereo partly drawn)	i	i	i	-12	.	i	.	.	.	.	.	.
Cc1ccc(-c2nc3ccccc3o2)cc1NC(=O)Cc1cccs1	i	i	i	-6	0.28	i	.	.	.	.	.	.
O=C(OCC(=O)N1CCC(Cc2ccccc2)CC1)c1cccnc1Cl	i	.	.	.	.	.	.	.	.	.	.	.
CCc1ccc(NC(=O)CN(c2ccc3c(c2)OCO3)S(=O)(=O)c2c(C)noc2C)cc1	i	i	i	-2	1.9	i	.	.	.	.	.	.
NNC(=O)c1sccc1OCc1ccc(Cl)cc1Cl	i	i	i	-12	-1.1	i	.	.	.	.	.	.
Cc1cc(NC(=O)CSc2nc3c([nH]c4ccccc43)c(=O)n2-c2ccccc2F)no1	i	i	i	-18	.	i	.	.	.	.	.	.
O=C(c1cccc(S(=O)(=O)NCc2ccccc2)c1)N1CCN(Cc2ccccc2)CC1	i	i	i	-14	-2.7*	i	0.0073	0.0061*	0.03	0.0072	0.018	0.011
COc1ccc(NC(=S)/N=C(\N)Nc2nc(C)c3ccccc3n2)cc1	i	i	i	-3	-3.6*	i	0.007	0.0049	0.026*	0.0071	0.017*	0.0098
O=C(Nc1ccc(Cl)cn1)c1ccc(COc2ccccc2Br)o1	i	i	i	-27	-1.4	i	.	.	.	.	.	.
CCC(C)(C)C1CCc2[nH]nc(C(=O)NCc3ccccn3)c2C1 (stereo not drawn)	i	.	.	.	.	.	.	.	.	.	.	.
C(=N\Nc1nc(-c2ccccc2)cs1)/c1ccco1	i	i	i	-14	-4.3*	i	0.009	0.0053	?	0.0086	0.015*	0.012
Cc1ccc(C)c(NC(=O)CSc2nnc(-c3ccco3)o2)c1	i	i	i	-2	0.29	i	.	.	.	.	.	.
O=C1Nc2ccccc2S/C1=C/Nc1cccc(Cl)c1	i	i	i	-16	.	i	0.017	?	0.029	0.0071	0.015*	0.0097

Source: PubChem (several laboratories)
